In ChEMBL document CHEMBL1139846, “New fluorescent 2-phenylindolglyoxylamide derivatives as probes targeting the peripheral-type benzodiazepine receptor: design, synthesis, and biological evaluation” (J Med Chem, 2007):
Active and inactive are the calls of the source. No cut-off for these calls is given here.

How the values were obtained:
[1] = target: Translocator protein (Rattus norvegicus, UniProt P16257); test: Displacement of [3H]PK 11195 from peripheral-type benzodiazepine receptor in rat kidney mitochondrial membranes; type: cell membranes, Membrane
[2] = test system: GABA-A receptor / central benzodiazepine receptor (Rattus norvegicus); test: Displacement of [3H]flumazenil from central benzodiazepine receptor in rat cerebral cortex membranes at 10 uM; settings: Membrane
[3] = target: Translocator protein (Rattus norvegicus) (UniProt P16257); test: Displacement of 2-(2-(4-fluorophenyl)-1H-indol -3-yl)-N-(6-(7-nitrobenzo[c][1, 2,5]oxadiazol-4-ylamino)hexyl )-2-oxoacetamide from peripheral type benzodiazepine receptor in rat C6 glioma cells at 10 uM; type: cell-based
Method in brief: (§1)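 Subconfluent rat C6 glioma cells in DMEM preincubated 30 min with PK 11195 or Ip (10 µM to 100 µM range), then stained with fluorescent PBR ligand at final 10 µM in culture medium, 30 min, 37 °C, 5% CO2. PBS wash, 4% paraformaldehyde fixation, fluorescence microscopy; displacement of cytoplasmic (mitochondrial) staining judged visually.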

[4] = target: Translocator protein (Rattus norvegicus) (UniProt P16257); test: Displacement of 2-(2-(4-fluorophenyl)-1H-indol -3-yl)-N-(6-(7-nitrobenzo[c][1, 2,5]oxadiazol-4-ylamino)hexyl )-2-oxoacetamide from peripheral type benzodiazepine receptor in rat C6 glioma cells at 50 uM; type: cell-based; method in brief: as §1

Sequence of Translocator protein (Rattus norvegicus) (P16257 whole entry, looked up): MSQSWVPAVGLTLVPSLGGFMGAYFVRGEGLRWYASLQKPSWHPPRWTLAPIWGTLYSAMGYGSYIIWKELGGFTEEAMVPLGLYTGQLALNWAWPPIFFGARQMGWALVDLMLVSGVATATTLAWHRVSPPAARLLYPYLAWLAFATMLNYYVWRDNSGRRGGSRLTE
Sequence of Translocator protein (P16257 whole entry, looked up): as above

Structure (SMILES) | Ki [1] | inhibition [2] | Activity [3] | Activity [4]
O=C(NCCCCNc1ccc([N+](=O)[O-])c2nonc12)C(=O)c1c(-c2ccc(F)cc2)[nH]c2ccccc12 | 0.023 µM | < 10% |  | 
CCCCCCN(CCCCCC)C(=O)C(=O)c1c(-c2ccc(F)cc2)[nH]c2ccccc12 |  |  | Active | Active
O=C(NCCNc1ccc([N+](=O)[O-])c2[n-][o+]nc12)C(=O)c1c(-c2ccc(F)cc2)[nH]c2ccccc12 | 0.835 µM |  |  | 
CCC(C)N(C)C(=O)c1cc2ccccc2c(-c2ccccc2Cl)n1 (stereo unspecified) |  |  | Active | 
CCCN(CCC)C(=O)Cc1c(-c2ccc(Cl)cc2)nc2ccc(Cl)cn12 [ALPIDEM] | 0.0005 µM |  |  | 
O=C(NCCCCCCNc1ccc([N+](=O)[O-])c2nonc12)C(=O)c1c(-c2ccc(F)cc2)[nH]c2ccccc12 | 0.012 µM | < 10% |  | 
O=C(NCCNc1ccc([N+](=O)[O-])c2nonc12)C(=O)c1c(-c2ccc(F)cc2)[nH]c2ccccc12 |  | < 10% |  | 
O=C(NCCCCCCNc1ccc([N+](=O)[O-])c2[n-][o+]nc12)C(=O)c1c(-c2ccccc2)[nH]c2ccccc12 | 0.017 µM |  |  | 
O=C(NCCNc1ccc([N+](=O)[O-])c2nonc12)C(=O)c1c(-c2ccccc2)[nH]c2ccccc12 | 0.994 µM | < 10% |  | 
O=C(NCCCCCCNc1ccc([N+](=O)[O-])c2nonc12)C(=O)c1c(-c2ccccc2)[nH]c2ccccc12 |  | < 10% |  | 
O=C(NCCCCNc1ccc([N+](=O)[O-])c2nonc12)C(=O)c1c(-c2ccccc2)[nH]c2ccccc12 | 0.042 µM | < 10% |  | 
